Test results as given in ChEMBL document CHEMBL2331093, “Synthesis and biological evaluation of novel propargyl amines as potential fluorine-18 labeled radioligands for detection of MAO-B activity” (Bioorg Med Chem, 2013).
pIC50: −log10 of the molar value.

Tests used:
Plasma [1] = assay: Metabolic stability in cynomolgus monkey plasma assessed as metabolite M4 retention time at 168 MBq, iv by HPLC analysis; type: ADME, organism-based, Macaca fascicularis; settings: in vivo
Plasma [2] = assay: Metabolic stability in cynomolgus monkey plasma assessed as metabolite M3 retention time at 168 MBq, iv by HPLC analysis; type: ADME, organism-based, Macaca fascicularis; settings: in vivo
Plasma [3] = assay: Metabolic stability in cynomolgus monkey plasma assessed as metabolite M2 retention time at 168 MBq, iv by HPLC analysis; type: ADME, organism-based, Macaca fascicularis; settings: in vivo
Plasma [4] = assay: Metabolic stability in cynomolgus monkey plasma assessed as metabolite M1 retention time at 168 MBq, iv by HPLC analysis; type: ADME, organism-based, Macaca fascicularis; settings: in vivo
[5] = Drug uptake in cynomolgus monkey cortex at 168 MBq, iv by PET imaging; type: ADME, organism-based, Macaca fascicularis; settings: in vivo
How it was run: (§1)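 PET brain imaging in a cynomolgus monkey after injection of the fluorine-18 labeled radioligand; regional radioactivity uptake expressed as %SUV over time post injection.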

[6] = Drug uptake in cynomolgus monkey cerebellum at 168 MBq, iv by PET imaging; type: ADME, organism-based, Macaca fascicularis; settings: in vivo; how it was run: as §1
Thalamus = assay: Drug uptake in cynomolgus monkey thalamus at 168 MBq, iv by PET imaging; type: ADME, organism-based, Macaca fascicularis; settings: in vivo; how it was run: as §1
[7] = Drug uptake in cynomolgus monkey striatum at 168 MBq, iv by PET imaging; type: ADME, organism-based, Macaca fascicularis; settings: in vivo; how it was run: as §1
Brain = assay: Drug uptake in cynomolgus monkey brain at 168 MBq, iv by PET imaging; type: ADME, organism-based, Macaca fascicularis; settings: in vivo; how it was run: as §1
[8] = Drug uptake in human caudate nucleus at 4 MBq/200 ml after 90 mins by in vitro autoradiography in presence of MAO-A ligand pirlindole; type: ADME, tissue-based; settings: 1.5 h
How it was run: (§2)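 In vitro autoradiography with the fluorine-18 labeled radioligand on human postmortem brain tissue sections.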

[9] = Drug uptake in human caudate nucleus at 4 MBq/200 ml after 90 mins by in vitro autoradiography in presence of MAO-B inhibitor rasagiline; type: ADME, tissue-based; settings: 1.5 h; how it was run: as §2
[10] = Drug uptake in human putamen at 4 MBq/200 ml after 90 mins by in vitro autoradiography in presence of MAO-A ligand pirlindole; type: ADME, tissue-based; settings: 1.5 h; how it was run: as §2
[11] = Drug uptake in human putamen at 4 MBq/200 ml after 90 mins by in vitro autoradiography in presence of MAO-B inhibitor rasagiline; type: ADME, tissue-based; settings: 1.5 h; how it was run: as §2
[12] = Drug uptake in human caudate nucleus at 4 MBq/200 ml after 90 mins by in vitro autoradiography in presence of MAO-B inhibitor L-deprenyl; type: ADME, tissue-based; settings: 1.5 h; how it was run: as §2
[13] = Drug uptake in human putamen at 4 MBq/200 ml after 90 mins by in vitro autoradiography in presence of MAO-B inhibitor L-deprenyl; type: ADME, tissue-based; settings: 1.5 h; how it was run: as §2
[14] = Drug uptake in human caudate nucleus at 4 MBq/200 ml after 90 mins by in vitro autoradiography; type: ADME, tissue-based; settings: 1.5 h; how it was run: as §2
[15] = Drug uptake in human putamen at 4 MBq/200 ml after 90 mins by in vitro autoradiography; type: ADME, tissue-based; settings: 1.5 h; how it was run: as §2
[16] = Drug uptake in human hippocampus at 4 MBq/200 ml after 90 mins by in vitro autoradiography in presence of MAO-A ligand pirlindole; type: ADME, tissue-based; settings: 1.5 h; how it was run: as §2
[17] = Drug uptake in human thalamus at 4 MBq/200 ml after 90 mins by in vitro autoradiography in presence of MAO-A ligand pirlindole; type: ADME, tissue-based; settings: 1.5 h; how it was run: as §2
[18] = Drug uptake in human hippocampus at 4 MBq/200 ml after 90 mins by in vitro autoradiography in presence of MAO-B inhibitor rasagiline; type: ADME, tissue-based; settings: 1.5 h; how it was run: as §2
[19] = Drug uptake in human thalamus at 4 MBq/200 ml after 90 mins by in vitro autoradiography in presence of MAO-B inhibitor rasagiline; type: ADME, tissue-based; settings: 1.5 h; how it was run: as §2
[20] = Drug uptake in human hippocampus at 4 MBq/200 ml after 90 mins by in vitro autoradiography in presence of MAO-B inhibitor L-deprenyl; type: ADME, tissue-based; settings: 1.5 h; how it was run: as §2
[21] = Drug uptake in human thalamus at 4 MBq/200 ml after 90 mins by in vitro autoradiography in presence of MAO-B inhibitor L-deprenyl; type: ADME, tissue-based; settings: 1.5 h; how it was run: as §2
[22] = Drug uptake in human hippocampus at 4 MBq/200 ml after 90 mins by in vitro autoradiography; type: ADME, tissue-based; settings: 1.5 h; how it was run: as §2
[23] = Drug uptake in human thalamus at 4 MBq/200 ml after 90 mins by in vitro autoradiography; type: ADME, tissue-based; settings: 1.5 h; how it was run: as §2
[24] = Metabolic stability in cynomolgus monkey plasma assessed as parent compound at 168 MBq, iv after 120 mins by HPLC analysis; type: ADME, organism-based, Macaca fascicularis; settings: read-out: Stability
[25] = Metabolic stability in cynomolgus monkey plasma assessed as parent compound at 168 MBq, iv after 45 mins by HPLC analysis; type: ADME, organism-based, Macaca fascicularis; settings: read-out: Stability
Plasma [26] = assay: Metabolic stability in cynomolgus monkey plasma assessed as metabolite M5 retention time at 168 MBq, iv by HPLC analysis; type: ADME, organism-based, Macaca fascicularis; settings: in vivo
Cortex [27] = assay: Drug uptake in human cortex at 4 MBq/200 ml after 90 mins by in vitro autoradiography in presence of MAO-A ligand pirlindole; type: ADME, tissue-based; settings: 1.5 h; how it was run: as §2
[28] = Drug uptake in human basal ganglia at 4 MBq/200 ml after 90 mins by in vitro autoradiography in presence of MAO-A ligand pirlindole; type: ADME; settings: 1.5 h; how it was run: as §2
Cortex [29] = assay: Drug uptake in human cortex at 4 MBq/200 ml after 90 mins by in vitro autoradiography in presence of MAO-B inhibitor rasagiline; type: ADME, tissue-based; settings: 1.5 h; how it was run: as §2
[30] = Drug uptake in human basal ganglia at 4 MBq/200 ml after 90 mins by in vitro autoradiography in presence of MAO-B inhibitor rasagiline; type: ADME; settings: 1.5 h; how it was run: as §2
Cortex [31] = assay: Drug uptake in human cortex at 4 MBq/200 ml after 90 mins by in vitro autoradiography in presence of MAO-B inhibitor L-deprenyl; type: ADME, tissue-based; settings: 1.5 h; how it was run: as §2
[32] = Drug uptake in human basal ganglia at 4 MBq/200 ml after 90 mins by in vitro autoradiography in presence of MAO-B inhibitor L-deprenyl; type: ADME; settings: 1.5 h; how it was run: as §2
Cortex [33] = assay: Drug uptake in human cortex at 4 MBq/200 ml after 90 mins by in vitro autoradiography; type: ADME, tissue-based; settings: 1.5 h; how it was run: as §2
[34] = Drug uptake in human basal ganglia at 4 MBq/200 ml after 90 mins by in vitro autoradiography; type: ADME; settings: 1.5 h; how it was run: as §2
[35] = Stability of the compound in PBS buffer at pH 7.4 up to 150 mins; type: physicochemical; settings: pH 7.4, 2.5 h
[36] = target: T1, Amine oxidase [flavin-containing] B (Homo sapiens, UniProt P27338); assay: Inhibition of recombinant human MAO-B assessed as inhibition of kynuramine oxidation by spectrophotometry
T1 sequence (P27338 whole entry): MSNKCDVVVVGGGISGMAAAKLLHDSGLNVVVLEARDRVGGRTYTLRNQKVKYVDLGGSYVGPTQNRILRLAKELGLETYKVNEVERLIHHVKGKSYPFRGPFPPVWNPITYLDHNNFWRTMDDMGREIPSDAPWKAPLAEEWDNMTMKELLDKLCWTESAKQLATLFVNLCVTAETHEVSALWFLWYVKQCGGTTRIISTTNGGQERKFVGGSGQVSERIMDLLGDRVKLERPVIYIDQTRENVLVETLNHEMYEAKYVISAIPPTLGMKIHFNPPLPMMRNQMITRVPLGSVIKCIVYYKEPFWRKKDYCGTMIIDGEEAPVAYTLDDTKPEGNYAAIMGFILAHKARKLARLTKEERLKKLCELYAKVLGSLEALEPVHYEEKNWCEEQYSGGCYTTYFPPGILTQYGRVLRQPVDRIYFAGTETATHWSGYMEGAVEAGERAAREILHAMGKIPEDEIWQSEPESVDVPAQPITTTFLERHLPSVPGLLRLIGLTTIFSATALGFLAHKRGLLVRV

[37] = target: T2, Amine oxidase [flavin-containing] A (Homo sapiens, UniProt P21397); assay: Inhibition of recombinant human MAO-A assessed as inhibition of kynuramine oxidation by spectrophotometry
T2 sequence (P21397 whole entry): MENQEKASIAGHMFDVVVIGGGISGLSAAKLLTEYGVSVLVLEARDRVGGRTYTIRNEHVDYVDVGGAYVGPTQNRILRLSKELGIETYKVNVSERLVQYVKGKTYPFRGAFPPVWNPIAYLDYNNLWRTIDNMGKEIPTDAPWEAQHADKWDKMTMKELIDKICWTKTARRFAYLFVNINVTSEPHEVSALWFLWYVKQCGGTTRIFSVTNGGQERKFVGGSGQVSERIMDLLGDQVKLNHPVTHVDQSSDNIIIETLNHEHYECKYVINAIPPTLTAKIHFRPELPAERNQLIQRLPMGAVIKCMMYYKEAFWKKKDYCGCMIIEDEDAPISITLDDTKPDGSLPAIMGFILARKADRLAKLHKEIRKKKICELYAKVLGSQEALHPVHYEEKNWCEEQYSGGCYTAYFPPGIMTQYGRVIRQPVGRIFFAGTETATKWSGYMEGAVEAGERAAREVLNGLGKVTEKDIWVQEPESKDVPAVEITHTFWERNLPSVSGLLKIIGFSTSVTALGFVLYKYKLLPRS

## C#CCN(C)[C@H](C[18F])CC(C)C
Plasma [1]
  Retention_time: 4.2 min
Plasma [2]
  Retention_time: 3.7 min
Plasma [3]
  Retention_time: 3.4 min
Plasma [4]
  Retention_time: 2 min
[5]
  Drug uptake: Not Active
[6]
  Drug uptake: Not Active
Thalamus
  Drug uptake: Active
[7]
  Drug uptake: Active
Brain
  SUV: 250%
[8]
  Drug uptake: Active
[9]
  Drug uptake: Not Active
[10]
  Drug uptake: Active
[11]
  Drug uptake: Not Active
[12]
  Drug uptake: Not Active
[13]
  Drug uptake: Not Active
[14]
  Drug uptake: Active
[15]
  Drug uptake: Active
[16]
  Drug uptake: Active
[17]
  Drug uptake: Active
[18]
  Drug uptake: Not Active
[19]
  Drug uptake: Not Active
[20]
  Drug uptake: Not Active
[21]
  Drug uptake: Not Active
[22]
  Drug uptake: Active
[23]
  Drug uptake: Active
[24]
  remaining at 2 h: 12%
[25]
  remaining at 0.75 h: 20%
Plasma [26]
  Retention_time: 6.2 min

## C#CCN(C)[C@H](C[18F])Cc1ccco1
[16]
  Drug uptake: Active
Cortex [27]
  Drug uptake: Active
[17]
  Drug uptake: Active
[28]
  Drug uptake: Active
[18]
  Drug uptake: Not Active
Cortex [29]
  Drug uptake: Not Active
[19]
  Drug uptake: Not Active
[30]
  Drug uptake: Not Active
[20]
  Drug uptake: Not Active
Cortex [31]
  Drug uptake: Not Active
[21]
  Drug uptake: Not Active
[32]
  Drug uptake: Not Active
Cortex [33]
  Drug uptake: Active
[22]
  Drug uptake: Active
[23]
  Drug uptake: Active
[34]
  Drug uptake: Active

## C#CCN(C)[C@H](C[19F])Cc1ccco1
[35]
  Stability: Stable

## C#CCN(C)[C@H](C[19F])CC(C)C
[35]
  Stability: Stable

## C#CCN(C)[C@H](CF)CC(C)C
[36]
  pIC50: 6.88
[37]
  pIC50: < 5.70

## C#CCN(C)[C@H](CF)CC(=C)C
[36]
  pIC50: 6.18
[37]
  pIC50: < 5.70

## C#CCN(C)[C@H](CF)Cc1ccco1
[36]
  pIC50: 6.68
[37]
  pIC50: < 5.70
